The source made the active and inactive calls. No cut-off for these calls is given here.
How the values were obtained:
Plasmodium falciparum = test: Antiplasmodial activity against chloroquine-resistant Plasmodium falciparum K1; assay type: functional, organism-based
Procedure, shortened: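 Chloroquine-resistant K1 strain tested in vitro. IC50 is the average of duplicate determinations.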

[1] = tested on: Trypanosoma brucei rhodesiense; test: Antitrypanosomal activity against Trypanosoma brucei rhodesiense STIB900 infected in NMRI mouse assessed as mean survival days at 25 mg/kg, po administered for 4 days; assay type: functional
Procedure, shortened: (§1)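 Female NMRI mice, acute infection model with T. b. rhodesiense STIB900. Compound given as a single daily dose for four days, intraperitoneally or orally. Cure means survival to 60 days post-infection without parasitaemia relapse. Mean survival recorded in days.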

[2] = Selectivity index, ratio of IC50 for rat L6 cells to IC50 for amastigotes of Leishmania donovani; assay type: toxicity, cell-based; conditions: read-out: Ratio IC50
Procedure, shortened: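 SI = IC50 in rat L6 myoblasts / IC50 against L. donovani MHOM/SD/62/IS-CL2D axenic amastigotes. The amastigote IC50 is the average of at least two determinations; the L6 IC50 is the average of duplicates.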

[3] = Selectivity index, ratio of IC50 for rat L6 cells to IC50 for chloroquine-resistant Plasmodium falciparum K1; assay type: toxicity, cell-based; conditions: read-out: Ratio IC50
Procedure, shortened: (§2)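 SI = IC50 in rat L6 myoblasts / IC50 against the parasite (T. b. rhodesiense STIB900 or P. falciparum K1). Each IC50 is the average of duplicate determinations.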

Leishmania donovani = test: Antileishmanial activity against amastigotes of Leishmania donovani MHOM/SD/62/IS-CL2D; assay type: functional, organism-based
Procedure, shortened: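 Axenic amastigotes of L. donovani MHOM/SD/62/IS-CL2D; IC50 taken as the average of at least two determinations.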

[4] = tested on: Trypanosoma brucei rhodesiense; test: Antitrypanosomal activity against Trypanosoma brucei rhodesiense STIB900 infected in NMRI mouse assessed as mean survival days at 100 mg/kg, po administered for 4 days; assay type: functional; procedure, shortened: as §1
L6 = test: Cytotoxicity against rat L6 cells after 72 hrs by Alamar blue assay; assay type: cell-based; conditions: L6, 72 h
Procedure, shortened: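 Rat L6 myoblast cells; cytotoxic IC50 taken as the average of duplicate determinations.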

[5] = Selectivity index, ratio of IC50 for rat L6 cells to IC50 for Trypanosoma brucei rhodesiense STIB900; assay type: toxicity, cell-based; conditions: read-out: Ratio IC50; procedure, shortened: as §2
[6] = tested on: Trypanosoma brucei rhodesiense; test: Antitrypanosomal activity against Trypanosoma brucei rhodesiense STIB900 after 72 hrs by Alamar blue assay; assay type: functional, organism-based; conditions: STIB900, 72 h
[7] = tested on: Trypanosoma brucei rhodesiense; test: Antitrypanosomal activity against Trypanosoma brucei rhodesiense STIB900 infected in NMRI mouse assessed as cured animal at 20 mg/kg, ip administered for 4 days; assay type: functional, organism-based; set-up: dose 20 mg/kg
Procedure, shortened: (§3)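 Acute model in female NMRI mice infected with T. b. rhodesiense STIB900. Single daily doses given for four days, intraperitoneally or orally. Mice surviving 60 days post-infection without parasitaemia relapse counted as cured; result reported as cured/infected out of 4 mice per group, with mean survival in days.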

[8] = tested on: Trypanosoma brucei rhodesiense; test: Antitrypanosomal activity against Trypanosoma brucei rhodesiense STIB900 infected in NMRI mouse assessed as mean survival days at 20 mg/kg, ip administered for 4 days; assay type: functional; conditions: route intraperitoneal; procedure, shortened: as §1
[9] = tested on: Trypanosoma brucei rhodesiense; test: Antitrypanosomal activity against Trypanosoma brucei rhodesiense STIB900 infected in NMRI mouse assessed as cured animal at 2 mg/kg, ip administered for 4 days; assay type: functional, organism-based; set-up: dose 2 mg/kg; procedure, shortened: as §1
[10] = tested on: Trypanosoma brucei rhodesiense; test: Antitrypanosomal activity against Trypanosoma brucei rhodesiense STIB900 infected in NMRI mouse assessed as mean survival days at 2 mg/kg, ip administered for 4 days; assay type: functional; conditions: route intraperitoneal; procedure, shortened: as §1
[11] = tested on: Trypanosoma brucei rhodesiense; test: Antitrypanosomal activity against Trypanosoma brucei rhodesiense STIB900 infected in NMRI mouse assessed as mean survival days at 5 mg/kg, ip administered for 4 days; assay type: functional; conditions: route intraperitoneal; procedure, shortened: as §1
[12] = tested on: Trypanosoma brucei rhodesiense; test: Antitrypanosomal activity against Trypanosoma brucei rhodesiense STIB900 infected in NMRI mouse assessed as cured animal at 5 mg/kg, ip administered for 4 days; assay type: functional, organism-based; set-up: dose 5 mg/kg; procedure, shortened: as §3
[13] = tested on: Trypanosoma brucei rhodesiense; test: Antitrypanosomal activity against Trypanosoma brucei rhodesiense STIB900 infected in NMRI mouse assessed as cured animal at 100 mg/kg, po administered for 4 days; assay type: functional, organism-based; set-up: dose 100 mg/kg; procedure, shortened: as §3
[14] = tested on: Trypanosoma brucei rhodesiense; test: Antitrypanosomal activity against Trypanosoma brucei rhodesiense STIB900 infected in NMRI mouse assessed as cured animal at 25 mg/kg, po administered for 4 days; assay type: functional, organism-based; set-up: dose 25 mg/kg; procedure, shortened: as §3

Structure (SMILES) | IC50 (Plasmodium falciparum) | MSD [1] | selectivity ratio [2] | selectivity ratio [3] | IC50 (Leishmania donovani) | MSD [4] | IC50 (L6) | selectivity ratio [5] | IC50 [6] | Activity [7] | MSD [8] | Activity [9] | MSD [10] | MSD [11] | Activity [12] | Activity [13] | Activity [14]
Cl.Cl.N/C(=N\O)c1ccc(COc2ccc(/C(N)=N/O)cc2)cc1 | 9.49 µM | >31.7 days | < 1 | < 1 | > 100 µM | >46.25 days | 8.28 µM | < 1 | > 238 µM | – | – | – | – | – | – | – | –
N=C(N)c1ccc(OCc2cccc(C(=N)N)c2)cc1 | 0.035 µM | – | – | 168 | – | – | 5.93 µM | 250 | 0.024 µM | inactive | 25.25 days | – | – | – | – | – | –
Nc1nc(N)nc(Nc2ccc([As]3SCC(CO)S3)cc2)n1 (stereo not drawn) [MELARSOPROL] | – | – | – | – | – | – | – | 1220 | – | – | – | Active | >60 days | – | – | – | –
N=C(N)c1cccc(COc2cccc(C(=N)N)c2)c1 | 0.121 µM | – | – | 198 | – | – | 24 µM | 248 | 0.097 µM | inactive | 19.8 days | – | – | – | – | – | –
N=C(N)c1ccc(COc2cccc(C(=N)N)c2)cc1 | 0.195 µM | – | < 1 | 99 | 42.1 µM | – | 19.3 µM | 694 | 0.028 µM | – | – | – | – | 19 days | inactive | – | –
N=C(N)c1cccc(COc2c(Br)cc(C(=N)N)cc2Br)c1 | 0.12 µM | – | 1 | 39 | 3.37 µM | – | 4.7 µM | 1270 | 0.004 µM | – | – | – | – | >35.25 days | inactive | – | –
COc1cc(C(=N)N)cc(Br)c1OCc1cccc(C(=N)N)c1.Cl.Cl | 0.0289 µM | – | < 2 | 747 | 11.4 µM | – | 21.6 µM | 4070 | 0.005 µM | – | – | – | – | >45.75 days | inactive | – | –
Cl.Cl.N/C(=N\O)c1cccc(COc2c(Br)cc(/C(N)=N/O)cc2Br)c1 | 7.56 µM | 20.75 days | < 1 | 4 | 61.1 µM | >60 days | 26.8 µM | 4 | 6.89 µM | – | – | – | – | – | – | Active | inactive
COc1cc(C(=N)N)ccc1OCc1cccc(C(=N)N)c1 | 0.031 µM | – | 3 | 2760 | 28.6 µM | – | 85.4 µM | 4400 | 0.019 µM | – | – | – | – | 22 days | inactive | – | –
